{
  "source": "ChEMBL document CHEMBL4184287",
  "about": "“Investigating PKA-RII specificity using analogs of the PKA:AKAP peptide inhibitor STAD-2” (Bioorg Med Chem, 2018)",
  "key": {"[1]": {"molecular_target": "cAMP-dependent protein kinase type I-beta regulatory subunit (Homo sapiens) (UniProt P31321)", "sequence (P31321 whole entry)": "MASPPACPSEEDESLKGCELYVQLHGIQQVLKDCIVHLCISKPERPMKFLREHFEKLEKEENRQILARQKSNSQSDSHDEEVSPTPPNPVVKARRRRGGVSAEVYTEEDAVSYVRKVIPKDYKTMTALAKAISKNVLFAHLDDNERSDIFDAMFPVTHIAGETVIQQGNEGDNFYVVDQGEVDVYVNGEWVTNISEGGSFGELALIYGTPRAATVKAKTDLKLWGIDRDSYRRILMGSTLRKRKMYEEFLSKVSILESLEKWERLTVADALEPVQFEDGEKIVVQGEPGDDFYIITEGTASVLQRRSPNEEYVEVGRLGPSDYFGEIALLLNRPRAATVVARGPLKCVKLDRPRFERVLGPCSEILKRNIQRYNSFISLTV", "experiment": "Binding affinity to recombinant human full length PKA-R1beta expressed in Escherichia coli BL21 DE3-RIL cells assessed as reduction in interaction with AKAP at 20 nM by fluorescence polarization analysis", "summary_of_the_method": "(§1)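 Single-concentration direct FP screen: 5 μM full-length recombinant human RIα or RIβ mixed with 20 nM 5(6)-FAM-labelled peptide in 20 mM MOPS pH 7, 150 mM NaCl, 0.005% (v/v) CHAPS. Read at room temperature, Ex 482 nm/Em 520 nm, in duplicate.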"}, "[2]": {"molecular_target": "cAMP-dependent protein kinase type I-alpha regulatory subunit (Homo sapiens) (UniProt P10644)", "sequence (P10644 whole entry)": "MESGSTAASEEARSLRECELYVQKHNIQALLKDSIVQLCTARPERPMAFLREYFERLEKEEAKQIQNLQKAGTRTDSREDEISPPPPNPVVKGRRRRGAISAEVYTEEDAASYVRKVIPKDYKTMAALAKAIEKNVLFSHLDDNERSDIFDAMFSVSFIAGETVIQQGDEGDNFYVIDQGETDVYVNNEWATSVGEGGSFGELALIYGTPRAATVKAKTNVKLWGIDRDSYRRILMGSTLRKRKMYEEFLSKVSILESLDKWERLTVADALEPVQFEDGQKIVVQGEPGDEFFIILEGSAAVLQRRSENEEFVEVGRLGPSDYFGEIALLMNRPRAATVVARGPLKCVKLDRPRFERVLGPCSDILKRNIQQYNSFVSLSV", "experiment": "Binding affinity to recombinant human full length PKA-R1alpha expressed in Escherichia coli BL21 DE3-RIL cells assessed as reduction in interaction with AKAP at 20 nM by fluorescence polarization analysis", "summary_of_the_method": "as §1"}},
  "note": "Active and inactive are the calls of the source. No cut-off for these calls is given here.",
  "data": [
    {"smiles": "CC(C)C[C@H](NC(=O)[C@H](C)NC(=O)[C@]1(C)CCC/C=C/CCC[C@](C)(NC(=O)[C@H](CO)NC(=O)[C@@H](NC(=O)[C@H](C)NC(=O)[C@H](Cc2ccccc2)NC(=O)[C@H](CCCCN)NC(=O)[C@H](C)NC(=O)[C@H](CC(C)C)NC(=O)[C@H](CCCCN)NC(=O)[C@H](CCCCN)NC(=O)COCCOCCOCCN)C(C)C)C(=O)N[C@@H](C)C(=O)N[C@@H](CC(C)C)C(=O)N[C@@H](CCCCN)C(=O)N1)C(=O)N[C@@H](CCCCN)C(=O)O", "values": [
      {"measurement": "Activity", "setting": "[1]", "result": "inactive"},
      {"measurement": "Activity", "setting": "[2]", "result": "inactive"}
    ]},
    {"smiles": "CC(C)C[C@H](NC(=O)[C@H](C)NC(=O)[C@H](CCCCN)NC(=O)COCCOCCOCCN)C(=O)N[C@@H](C)C(=O)N[C@@H](CCCCN)C(=O)N[C@@H](Cc1ccccc1)C(=O)N[C@@H](CC(C)C)C(=O)N[C@H](C(=O)N[C@@H](CO)C(=O)N[C@@]1(C)CCC/C=C/CCC[C@@](C)(C(=O)N[C@@H](C)C(=O)N[C@@H](CC(C)C)C(=O)N[C@@H](CCCCN)C(=O)O)NC(=O)[C@H](CCCCN)NC(=O)[C@H](CC(C)C)NC(=O)[C@H](C)NC1=O)C(C)C", "values": [
      {"measurement": "Activity", "setting": "[1]", "result": "inactive"},
      {"measurement": "Activity", "setting": "[2]", "result": "inactive"}
    ]},
    {"smiles": "CC(C)C[C@H](NC(=O)[C@H](C)NC(=O)[C@]1(C)CCC/C=C/CCC[C@](C)(NC(=O)[C@H](CO)NC(=O)[C@@H](NC(=O)[C@H](CC(C)C)NC(=O)[C@H](Cc2ccccc2)NC(=O)[C@H](CCCCN)NC(=O)[C@H](C)NC(=O)[C@H](CC(C)C)NC(=O)[C@H](CCCCN)NC(=O)[C@H](C)NC(=O)COCCOCCOCCN)C(C)C)C(=O)N[C@@H](C)C(=O)N[C@@H](CC(C)C)C(=O)N[C@@H](CCCCN)C(=O)N1)C(=O)N[C@@H](CCCCN)C(=O)O", "values": [
      {"measurement": "Activity", "setting": "[1]", "result": "inactive"},
      {"measurement": "Activity", "setting": "[2]", "result": "inactive"}
    ]},
    {"smiles": "CC(C)C[C@H](NC(=O)[C@H](C)NC(=O)[C@]1(C)CCC/C=C/CCC[C@](C)(NC(=O)[C@H](CO)NC(=O)[C@@H](NC(=O)[C@H](CC(C)C)NC(=O)[C@H](C)NC(=O)[C@H](CCCCN)NC(=O)[C@H](C)NC(=O)[C@H](CC(C)C)NC(=O)[C@H](CCCCN)NC(=O)[C@H](CCCCN)NC(=O)COCCOCCOCCN)C(C)C)C(=O)N[C@@H](C)C(=O)N[C@@H](CC(C)C)C(=O)N[C@@H](CCCCN)C(=O)N1)C(=O)N[C@@H](CCCCN)C(=O)O", "values": [
      {"measurement": "Activity", "setting": "[1]", "result": "inactive"},
      {"measurement": "Activity", "setting": "[2]", "result": "inactive"}
    ]},
    {"smiles": "CC(C)C[C@H](NC(=O)[C@H](C)NC(=O)[C@]1(C)CCC/C=C/CCC[C@](C)(NC(=O)[C@H](CO)NC(=O)[C@@H](NC(=O)[C@H](CC(C)C)NC(=O)[C@H](Cc2ccccc2)NC(=O)[C@H](C)NC(=O)[C@H](C)NC(=O)[C@H](CC(C)C)NC(=O)[C@H](CCCCN)NC(=O)[C@H](CCCCN)NC(=O)COCCOCCOCCN)C(C)C)C(=O)N[C@@H](C)C(=O)N[C@@H](CC(C)C)C(=O)N[C@@H](CCCCN)C(=O)N1)C(=O)N[C@@H](CCCCN)C(=O)O", "values": [
      {"measurement": "Activity", "setting": "[1]", "result": "inactive"},
      {"measurement": "Activity", "setting": "[2]", "result": "inactive"}
    ]},
    {"smiles": "CC(C)C[C@H](NC(=O)[C@H](C)NC(=O)[C@]1(C)CCC/C=C/CCC[C@](C)(NC(=O)[C@H](CO)NC(=O)[C@@H](NC(=O)[C@H](CC(C)C)NC(=O)[C@H](Cc2ccccc2)NC(=O)[C@H](CCCCN)NC(=O)[C@H](C)NC(=O)[C@H](CC(C)C)NC(=O)[C@H](CCCCN)NC(=O)[C@H](CCCCN)NC(=O)COCCOCCOCCN)C(C)C)C(=O)N[C@@H](C)C(=O)N[C@@H](CC(C)C)C(=O)N[C@@H](CCCCN)C(=O)N1)C(=O)N[C@@H](C)C(=O)O", "values": [
      {"measurement": "Activity", "setting": "[1]", "result": "inactive"},
      {"measurement": "Activity", "setting": "[2]", "result": "inactive"}
    ]},
    {"smiles": "CC(C)C[C@H](NC(=O)[C@H](C)NC(=O)[C@]1(C)CCC/C=C/CCC[C@](C)(NC(=O)[C@H](CO)NC(=O)[C@@H](NC(=O)[C@H](CC(C)C)NC(=O)[C@H](Cc2ccccc2)NC(=O)[C@H](CCCCN)NC(=O)[C@H](C)NC(=O)[C@H](C)NC(=O)[C@H](CCCCN)NC(=O)[C@H](CCCCN)NC(=O)COCCOCCOCCN)C(C)C)C(=O)N[C@@H](C)C(=O)N[C@@H](CC(C)C)C(=O)N[C@@H](CCCCN)C(=O)N1)C(=O)N[C@@H](CCCCN)C(=O)O", "values": [
      {"measurement": "Activity", "setting": "[1]", "result": "inactive"},
      {"measurement": "Activity", "setting": "[2]", "result": "inactive"}
    ]},
    {"smiles": "CC(C)C[C@H](NC(=O)[C@H](C)NC(=O)[C@]1(C)CCC/C=C/CCC[C@](C)(NC(=O)[C@H](C)NC(=O)[C@@H](NC(=O)[C@H](CC(C)C)NC(=O)[C@H](Cc2ccccc2)NC(=O)[C@H](CCCCN)NC(=O)[C@H](C)NC(=O)[C@H](CC(C)C)NC(=O)[C@H](CCCCN)NC(=O)[C@H](CCCCN)NC(=O)COCCOCCOCCN)C(C)C)C(=O)N[C@@H](C)C(=O)N[C@@H](CC(C)C)C(=O)N[C@@H](CCCCN)C(=O)N1)C(=O)N[C@@H](CCCCN)C(=O)O", "values": [
      {"measurement": "Activity", "setting": "[1]", "result": "inactive"},
      {"measurement": "Activity", "setting": "[2]", "result": "inactive"}
    ]},
    {"smiles": "CC(C)C[C@H](NC(=O)[C@H](C)NC(=O)[C@]1(C)CCC/C=C/CCC[C@](C)(NC(=O)[C@H](CO)NC(=O)[C@H](C)NC(=O)[C@H](CC(C)C)NC(=O)[C@H](Cc2ccccc2)NC(=O)[C@H](CCCCN)NC(=O)[C@H](C)NC(=O)[C@H](CC(C)C)NC(=O)[C@H](CCCCN)NC(=O)[C@H](CCCCN)NC(=O)COCCOCCOCCN)C(=O)N[C@@H](C)C(=O)N[C@@H](CC(C)C)C(=O)N[C@@H](CCCCN)C(=O)N1)C(=O)N[C@@H](CCCCN)C(=O)O", "values": [
      {"measurement": "Activity", "setting": "[1]", "result": "inactive"},
      {"measurement": "Activity", "setting": "[2]", "result": "inactive"}
    ]},
    {"smiles": "CC(C)C[C@@H]1NC(=O)[C@H](C)NC(=O)[C@@](C)(NC(=O)[C@H](CO)NC(=O)[C@@H](NC(=O)[C@H](CC(C)C)NC(=O)[C@H](Cc2ccccc2)NC(=O)[C@H](CCCCN)NC(=O)[C@H](C)NC(=O)[C@H](CC(C)C)NC(=O)[C@H](CCCCN)NC(=O)[C@H](CCCCN)NC(=O)COCCOCCOCCN)C(C)C)CCC/C=C/CCC[C@@](C)(C(=O)N[C@@H](C)C(=O)N[C@@H](CC(C)C)C(=O)N[C@@H](CCCCN)C(=O)O)NC(=O)[C@H](C)NC1=O", "values": [
      {"measurement": "Activity", "setting": "[1]", "result": "inactive"},
      {"measurement": "Activity", "setting": "[2]", "result": "inactive"}
    ]},
    {"smiles": "CC(C)C[C@H](NC(=O)[C@H](C)NC(=O)[C@]1(C)CCC/C=C/CCC[C@](C)(NC(=O)[C@H](CO)NC(=O)[C@@H](NC(=O)[C@H](CC(C)C)NC(=O)[C@H](Cc2ccccc2)NC(=O)[C@H](CCCCN)NC(=O)[C@H](C)NC(=O)[C@H](CC(C)C)NC(=O)[C@H](CCCCN)NC(=O)[C@H](CCCCN)NC(=O)COCCOCCOCCN)C(C)C)C(=O)N[C@@H](C)C(=O)N[C@@H](C)C(=O)N[C@@H](CCCCN)C(=O)N1)C(=O)N[C@@H](CCCCN)C(=O)O", "values": [
      {"measurement": "Activity", "setting": "[1]", "result": "inactive"},
      {"measurement": "Activity", "setting": "[2]", "result": "inactive"}
    ]},
    {"smiles": "CC(C)C[C@H](NC(=O)[C@H](C)NC(=O)[C@]1(C)CCC/C=C/CCC[C@](C)(NC(=O)[C@H](CO)NC(=O)[C@@H](NC(=O)[C@H](CC(C)C)NC(=O)[C@H](Cc2ccccc2)NC(=O)[C@H](CCCCN)NC(=O)[C@H](C)NC(=O)[C@H](CC(C)C)NC(=O)[C@H](CCCCN)NC(=O)[C@H](CCCCN)NC(=O)COCCOCCOCCN)C(C)C)C(=O)N[C@@H](C)C(=O)N[C@@H](CC(C)C)C(=O)N[C@@H](CCCCN)C(=O)N1)C(=O)N[C@@H](CCCCN)C(=O)O", "values": [
      {"measurement": "Activity", "setting": "[1]", "result": "inactive"},
      {"measurement": "Activity", "setting": "[2]", "result": "inactive"}
    ]},
    {"smiles": "CC(C)C[C@@H]1NC(=O)[C@H](C)NC(=O)[C@@](C)(NC(=O)[C@H](CO)NC(=O)[C@@H](NC(=O)[C@H](CC(C)C)NC(=O)[C@H](Cc2ccccc2)NC(=O)[C@H](CCCCN)NC(=O)[C@H](C)NC(=O)[C@H](CC(C)C)NC(=O)[C@H](CCCCN)NC(=O)[C@H](CCCCN)NC(=O)COCCOCCOCCN)C(C)C)CCC/C=C/CCC[C@@](C)(C(=O)N[C@@H](C)C(=O)N[C@@H](C)C(=O)N[C@@H](CCCCN)C(=O)O)NC(=O)[C@H](CCCCN)NC1=O", "values": [
      {"measurement": "Activity", "setting": "[1]", "result": "inactive"},
      {"measurement": "Activity", "setting": "[2]", "result": "inactive"}
    ]}
  ]
}
